Assay results as given in ChEMBL document CHEMBL1138602, “Discovery of sodium 6-[(5-chloro-2-{[(4-chloro-2-fluorophenyl)methyl]oxy}phenyl)methyl]-2-pyridinecarboxylate (GSK269984A) an EP(1) receptor antagonist for the treatment of inflammatory pain” (Bioorg Med Chem Lett, 2009).
Calls of active or inactive are those of the source. The rule behind the calls is not given here.

What was measured:
[1] = Intrinsic clearance in cynomolgus monkey hepatocytes measured per gram of liver at 0.15 to 0.2 X 10^6 cells/ml cell density; assay type: ADME, cell-based, Macaca fascicularis, Hepatocyte
Procedure, shortened: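 Intrinsic clearance in hepatocytes expressed as mL/min/g liver. Cell densities were 0.15–0.2 × 10^6 cells/mL or 0.54–0.7 × 10^6 cells/mL.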

[2] = Lipophilicity, log D at pH 7.4; assay type: physicochemical; details: buffer
Cytochrome P450 2C19 = Cytochrome P450 2C19 (Homo sapiens, UniProt P33261); experiment: Inhibition of human CYP2C19; assay type: ADME
Procedure, shortened: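 Inhibition of metabolism of fluorometric substrates (Cypex protocol); IC50 values are the mean of three experiments ± standard deviation.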

[3] = Volume of distribution at steady state in Sprague-Dawley rat at 1 mg/kg administered by intravenous infusion for 1 hr; assay type: ADME, organism-based; set-up: dose 1 mg/kg, route intravenous; details: in vivo, read-out: Vdss
[4] = Drug level in blood of complete Freund's adjuvant-induced rat inflammatory pain model at 3 mg/kg, po administered after 23 hrs of adjuvant challenge measured after 1 hr; assay type: ADME, organism-based; set-up: dose 3 mg/kg, route oral; details: read-out: Drug uptake
Procedure, shortened: (§1)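 CFA rat study: oral doses of 1, 3 or 10 mg/kg given 23 h after intraplantar adjuvant, samples 1 h post-dose. Blood values are the mean from seven animals. Brain values are the mean from three animals.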

Rattus norvegicus [5] = experiment: Antianalgesic activity against complete Freund's adjuvant-induced rat inflammatory pain in rat assessed as reversal of hypersensitivity at 10 mg/kg, po bid for 5 days measured on day 5 after 1 hr; assay type: functional, organism-based; set-up: dose 10 mg/kg
[6] = target: T1, Prostaglandin E2 receptor EP1 subtype (Homo sapiens, UniProt P34995); experiment: Displacement of [3H]PGE2 from human EP1 receptor expressed in CHO cells; assay type: cell-based
T1 sequence (P34995 whole entry): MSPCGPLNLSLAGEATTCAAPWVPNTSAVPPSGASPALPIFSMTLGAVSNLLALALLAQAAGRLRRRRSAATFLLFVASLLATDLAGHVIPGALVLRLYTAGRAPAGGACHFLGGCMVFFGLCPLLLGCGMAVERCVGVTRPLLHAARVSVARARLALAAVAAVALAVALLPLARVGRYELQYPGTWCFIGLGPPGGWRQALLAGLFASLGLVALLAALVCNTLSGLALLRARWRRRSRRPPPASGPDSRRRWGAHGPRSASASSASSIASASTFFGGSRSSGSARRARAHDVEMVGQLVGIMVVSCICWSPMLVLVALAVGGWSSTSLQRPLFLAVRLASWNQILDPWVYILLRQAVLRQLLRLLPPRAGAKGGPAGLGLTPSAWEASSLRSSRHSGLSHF
Procedure, shortened: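 Radioligand binding with [3H]-PGE2 in CHO cells overexpressing human EP1 receptor. Values are the mean of at least three experiments with standard deviations.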

[7] = Ratio of drug level in brain to blood of mouse at 0.5 mg/kg/hr administered by infusion for 12 hrs; details: brain and blood, intravenous
[8] = Oral bioavailability in cynomolgus monkey at 3 mg/kg; assay type: ADME, organism-based, Macaca fascicularis; details: in vivo
[9] = Ratio of drug level in brain to blood in complete Freund's adjuvant induced rat inflammatory pain model at 3 mg/kg, po bid for 5 days measured after 1 hr on day 5
[10] = Drug level in blood of complete Freund's adjuvant induced rat inflammatory pain model at 10 mg/kg, bid measured after 1 hr on day 5; assay type: ADME, organism-based; set-up: dose 10 mg/kg; details: read-out: Drug uptake
Procedure, shortened: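 Satellite group dosed at 10 mg/kg b.i.d. for 5 days; blood sampled 1 h post-dose on day 1 and on day 5.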

Rattus norvegicus [11] = experiment: […] activity against complete Freund's adjuvant induced inflammatory pain in po dosed rat assessed as reversal of hypersensitivity post-adjuvant challenge after 1 hr; assay type: functional
Procedure, shortened: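 Rats given adjuvant by intraplantar injection; oral dosing at 1, 3 and 10 mg/kg 23 h later. Hypersensitivity assessed by weight-bearing 1 h post-dose. ED50 derived across doses.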

[12] = target: Prostaglandin G/H synthase 1 (Homo sapiens, UniProt P23219); experiment: Inhibition of COX1
Prostacyclin receptor = Prostacyclin receptor (Homo sapiens, UniProt P43119); experiment: Inhibition of IP receptor
[13] = Ratio of drug level in brain to blood in complete Freund's adjuvant-induced rat inflammatory pain model at 10 mg/kg, po administered after 23 hrs of adjuvant challenge measured after 1 hr; assay type: ADME, organism-based; set-up: dose 10 mg/kg, route oral; details: brain and blood
Procedure, shortened: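 Rat CFA inflammatory pain model: oral dosing at 1, 3 or 10 mg/kg 23 h after intraplantar adjuvant; blood and brain sampled 1 h post-dose from the same animal; Br:Bl ratio is the mean from three animals.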

[14] = Drug level in Landrace pig brain at 0.5 mg/kg/hr administered by infusion for 1 hrs; assay type: ADME, organism-based, Sus scrofa; details: intravenous, read-out: Drug uptake
Procedure, shortened: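 Landrace pig given a 1 h infusion; blood and brain concentrations measured in a single animal.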

[15] = Drug level in brain of complete Freund's adjuvant-induced rat inflammatory pain model at 1 mg/kg, po administered after 23 hrs of adjuvant challenge measured after 1 hr; assay type: ADME, organism-based; set-up: dose 1 mg/kg, route oral; details: read-out: Drug uptake; procedure, shortened: as §1
[16] = target: Prostaglandin E2 receptor EP2 subtype (Homo sapiens, UniProt P43116); experiment: Inhibition of EP2 receptor
[17] = Drug level in mouse blood at 0.5 mg/kg/hr administered by infusion for 12 hrs; assay type: ADME, organism-based; details: intravenous, read-out: Drug uptake
Procedure, shortened: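 Steady-state 12 h infusion at 5 mL/kg/h to reach a target dose of 0.5 mg/kg/h; blood and brain concentrations measured. Data are the mean from three animals.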

[18] = Half life in Beagle dog at 1 mg/kg administered by intravenous infusion for 1 hr; assay type: ADME, organism-based, Canis lupus familiaris; set-up: dose 1 mg/kg, route intravenous; details: in vivo
Procedure, shortened: (§2)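 Intravenous administration as a 1 h infusion of a 1 mg/kg dose. Rats were male Sprague-Dawley; dogs were beagle; monkeys were cynomolgus. Blood clearance, Vss and half-life determined.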

[19] = Half life in Sprague-Dawley rat at 1 mg/kg administered by intravenous infusion for 1 hr; assay type: ADME, organism-based; set-up: dose 1 mg/kg, route intravenous; details: in vivo; procedure, shortened: as §2

Prostaglandin G/H synthase 1, sequence (P23219 whole entry): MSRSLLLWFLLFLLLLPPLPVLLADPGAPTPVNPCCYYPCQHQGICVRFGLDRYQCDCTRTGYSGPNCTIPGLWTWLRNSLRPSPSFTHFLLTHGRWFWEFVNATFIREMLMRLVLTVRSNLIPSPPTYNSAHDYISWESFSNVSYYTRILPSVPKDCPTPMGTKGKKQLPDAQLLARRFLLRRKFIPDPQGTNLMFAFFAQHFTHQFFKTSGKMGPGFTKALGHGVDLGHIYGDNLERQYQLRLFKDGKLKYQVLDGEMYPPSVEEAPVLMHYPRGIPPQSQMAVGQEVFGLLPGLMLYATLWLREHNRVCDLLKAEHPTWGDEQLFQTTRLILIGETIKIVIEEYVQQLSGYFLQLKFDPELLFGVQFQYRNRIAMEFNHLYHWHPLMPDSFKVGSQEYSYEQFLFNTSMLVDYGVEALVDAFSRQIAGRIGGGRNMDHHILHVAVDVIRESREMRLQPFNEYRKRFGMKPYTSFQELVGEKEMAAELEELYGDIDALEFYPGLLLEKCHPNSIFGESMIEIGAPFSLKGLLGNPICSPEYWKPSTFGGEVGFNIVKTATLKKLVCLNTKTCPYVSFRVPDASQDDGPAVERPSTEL
Prostaglandin E2 receptor EP2 subtype, sequence (P43116 whole entry, the tested form may be a part): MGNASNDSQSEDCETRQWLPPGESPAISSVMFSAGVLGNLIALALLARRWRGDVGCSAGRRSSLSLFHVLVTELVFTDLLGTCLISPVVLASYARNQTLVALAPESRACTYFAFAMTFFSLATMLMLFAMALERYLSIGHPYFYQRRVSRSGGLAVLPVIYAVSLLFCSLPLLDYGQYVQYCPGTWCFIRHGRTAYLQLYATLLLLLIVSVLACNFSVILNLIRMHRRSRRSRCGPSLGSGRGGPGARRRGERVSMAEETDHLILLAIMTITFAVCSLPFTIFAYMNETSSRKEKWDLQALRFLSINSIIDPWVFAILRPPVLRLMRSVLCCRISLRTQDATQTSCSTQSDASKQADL
Prostacyclin receptor, sequence (P43119 whole entry): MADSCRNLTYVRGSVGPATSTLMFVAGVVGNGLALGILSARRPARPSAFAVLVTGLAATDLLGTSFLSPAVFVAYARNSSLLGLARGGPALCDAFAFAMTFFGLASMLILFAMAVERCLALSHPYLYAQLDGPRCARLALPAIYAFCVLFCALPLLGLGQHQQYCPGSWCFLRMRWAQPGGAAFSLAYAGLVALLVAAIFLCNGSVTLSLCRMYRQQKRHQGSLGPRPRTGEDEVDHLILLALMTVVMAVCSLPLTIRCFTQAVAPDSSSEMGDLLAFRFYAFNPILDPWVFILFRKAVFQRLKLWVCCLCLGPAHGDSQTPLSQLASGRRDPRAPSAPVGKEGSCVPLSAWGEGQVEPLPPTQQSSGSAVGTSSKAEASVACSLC
Cytochrome P450 2C19, sequence (P33261 whole entry): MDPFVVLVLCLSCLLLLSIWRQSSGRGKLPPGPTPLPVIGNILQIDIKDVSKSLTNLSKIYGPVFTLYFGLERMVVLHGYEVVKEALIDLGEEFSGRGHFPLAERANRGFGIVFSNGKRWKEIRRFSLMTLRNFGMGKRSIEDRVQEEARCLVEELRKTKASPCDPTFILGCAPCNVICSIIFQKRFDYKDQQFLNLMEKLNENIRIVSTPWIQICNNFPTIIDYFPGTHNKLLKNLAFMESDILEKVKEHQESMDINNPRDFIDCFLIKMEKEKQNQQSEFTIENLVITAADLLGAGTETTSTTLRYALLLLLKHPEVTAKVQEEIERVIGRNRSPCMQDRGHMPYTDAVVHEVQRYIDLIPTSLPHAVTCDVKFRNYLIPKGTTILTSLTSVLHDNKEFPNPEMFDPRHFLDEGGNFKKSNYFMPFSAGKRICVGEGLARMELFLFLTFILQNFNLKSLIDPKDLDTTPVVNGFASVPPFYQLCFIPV

CL [1]: 4.8 mL/min/g | logD [2]: 2.1 | IC50 (Cytochrome P450 2C19): 85 µM | Vd [3]: 2.1 L/kg | concentration at 1 h [4]: 415 nM | IC50 [6]: 0.0126 µM | Kp at 12 h [7]: 0.28 | bioavailability [8]: 7% | Kp at 1 hr [9]: 0.34 | concentration at 1 h [10]: 2610 nM | IC50 [12]: > 31.6 µM | IC50 (Prostacyclin receptor): > 1 µM | Kp at 1 h [13]: 0.39 | concentration at 1 h [14]: 627 nM | concentration at 1 h [15]: 60 nM | IC50 [16]: 1.58 µM | concentration at 12 h [17]: 199 nM | half-life [18]: 1.1 h | half-life [19]: 2.3 h
SMILES: O=C([O-])c1cccc(Cc2cc(Cl)ccc2OCc2ccc(Cl)cc2F)n1.[Na+]
Activity (Rattus norvegicus [5]): Active | ED50 (Rattus norvegicus [11]): 2.6 mg/kg
